Measured values reported in ChEMBL document CHEMBL4014308, “Amphiphilic Tobramycin-Lysine Conjugates Sensitize Multidrug Resistant Gram-Negative Bacteria to Rifampicin and Minocycline” (J Med Chem, 2017).
Converted amounts (≈) assume the structure as drawn. The source made the active and inactive calls. The rule behind the calls is not given here.

Tests used:
Type in all cases: functional
[1] = system: Acinetobacter baumannii; experiment: Antibacterial activity against multidrug-resistant Acinetobacter baumannii AB027 after 18 hrs by microtiter dilution assay; settings: AB027, 18 h
In short: (§1)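 Broth microdilution following CLSI guidelines. An overnight culture was adjusted to 0.5 McFarland in saline, then diluted 1:50 in Mueller-Hinton broth. This inoculum was added in equal volume to 2-fold serial dilutions of agent in MHB and incubated 18 h at 37 °C. MIC was the lowest concentration with no visible growth.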

[2] = system: Pseudomonas aeruginosa; experiment: Antibacterial activity against multidrug/extremely drug-resistant/colistin-susceptible Pseudomonas aeruginosa isolate P264-104354 after 18 hrs by microtiter dilution assay; settings: isolate P264-104354, 18 h; in short: as §1
[3] = system: Pseudomonas aeruginosa; experiment: Bactericidal activity against Pseudomonas aeruginosa PAO1 at 4 times antibacterial MIC after 2 hrs
In short: (§2)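 Time-kill with P. aeruginosa PAO1. A 0.5 McFarland suspension was diluted 1:50 in LB broth and exposed to agent in PBS (pH 7.2) at 1/2×, 1×, 2× or 4× MIC at 37 °C for 6 h. Samples at 0, 10, 30, 60, 90, 120, 240 and 360 min were serially diluted in PBS, plated on LB agar, and colonies counted after 20 h at 37 °C.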

[4] = system: Klebsiella pneumoniae; experiment: Antibacterial activity against multidrug-resistant Klebsiella pneumoniae 116381 after 18 hrs by microtiter dilution assay; settings: Klebsiella pneumoniae, 116381, 18 h; in short: as §1
[5] = system: Pseudomonas aeruginosa; experiment: Antibacterial activity against multidrug/extremely drug-resistant/colistin-susceptible Pseudomonas aeruginosa isolate 100036 after 18 hrs by microtiter dilution assay; settings: isolate 100036, 18 h; in short: as §1
[6] = system: Pseudomonas aeruginosa; experiment: Antibacterial activity against multidrug/extremely drug-resistant/colistin-susceptible Pseudomonas aeruginosa isolate 101885 after 18 hrs by microtiter dilution assay; settings: isolate 101885, 18 h; in short: as §1
[7] = system: Pseudomonas aeruginosa; experiment: Antibacterial activity against multidrug/extremely drug-resistant/colistin-resistant Pseudomonas aeruginosa isolate 91433 after 18 hrs by microtiter dilution assay; settings: isolate 91433, 18 h; in short: as §1
[8] = system: Acinetobacter baumannii; experiment: Antibacterial activity against multidrug-resistant Acinetobacter baumannii 110193 after 18 hrs by microtiter dilution assay; settings: Acinetobacter baumannii, 110193, 18 h; in short: as §1
[9] = system: Acinetobacter baumannii; experiment: Antibacterial activity against multidrug-resistant Acinetobacter baumannii AB031 after 18 hrs by microtiter dilution assay; settings: AB031, 18 h; in short: as §1
[10] = system: Acinetobacter baumannii; experiment: Antibacterial activity against multidrug-resistant Acinetobacter baumannii AB030 after 18 hrs by microtiter dilution assay; settings: AB030, 18 h; in short: as §1
[11] = system: Pseudomonas aeruginosa; experiment: Antibacterial activity against multidrug/extremely drug-resistant/colistin-resistant Pseudomonas aeruginosa isolate 101243 after 18 hrs by microtiter dilution assay; settings: isolate 101243, 18 h; in short: as §1
[12] = system: Pseudomonas aeruginosa; experiment: Antibacterial activity against multidrug/extremely drug-resistant/colistin-susceptible Pseudomonas aeruginosa isolate P262-101856 infected in Galleria mellonella assessed as mortality at 75 mg/kg after 24 hrs relative to control; settings: isolate P262-101856, 24 h
In short: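 Galleria mellonella larvae (about 250 mg, used within 7 days; 15 per group) were injected with 10 µL of XDR P. aeruginosa P262 at 1.0×10^3 CFU/mL. At 2 h they received a single 10 µL injection: monotherapy at 75 mg/kg, or combinations at 12.5+12.5 to 75+75 mg/kg. PBS vehicle served as control. Survival was scored over 24 h at 37 °C.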

[13] = system: Pseudomonas aeruginosa; experiment: Antibacterial activity against Pseudomonas aeruginosa PAO1 after 18 hrs by microtiter dilution assay; settings: PAO1, 18 h; in short: as §1
[14] = system: Enterobacter cloacae; experiment: Antibacterial activity against multidrug-resistant Enterobacter cloacae 117029 after 18 hrs by microtiter dilution assay; settings: Enterobacter cloacae, 117029, 18 h; in short: as §1
[15] = system: Pseudomonas aeruginosa; experiment: Bactericidal activity against Pseudomonas aeruginosa PAO1 at 0.125 times antibacterial MIC after 6 hrs
[16] = system: Pseudomonas aeruginosa; experiment: Antibacterial activity against Pseudomonas aeruginosa PAO1 after 25 serial passages at 0.125 times MIC by microtiter dilution assay
[17] = system: Pseudomonas aeruginosa; experiment: Antibacterial activity against multidrug/extremely drug-resistant/colistin-susceptible Pseudomonas aeruginosa isolate P262-101856 after 18 hrs by microtiter dilution assay; settings: isolate P262-101856, 18 h; in short: as §1
[18] = system: Pseudomonas aeruginosa; experiment: Antibacterial activity against multidrug/extremely drug-resistant/colistin-susceptible Pseudomonas aeruginosa isolate P259-96918 after 18 hrs by microtiter dilution assay; settings: isolate P259-96918, 18 h; in short: as §1
[19] = system: Pseudomonas aeruginosa; experiment: Bactericidal activity against Pseudomonas aeruginosa PAO1 at 4 times antibacterial MIC after 6 hrs; in short: as §2
[20] = system: Pseudomonas aeruginosa; experiment: Antibacterial activity against Pseudomonas aeruginosa PAO1 assessed as ratio of MIC after 25 serial passages to MIC before 25 serial passages by microtiter dilution assay
In short: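 Sequential passaging of wild-type PAO1 with single drugs or drug combinations. MIC was tested in MHB for 18 h. Cells from the well at half the MIC were adjusted to 0.5 McFarland in saline, diluted 1:50 in fresh MHB and used for the next MIC test. This was repeated for 25 passages, and the fold change in MIC was plotted against passage number.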

In the case of `CO[C@H]1/C=C/O[C@@]2(C)Oc3c(C)c(O)c4c(O)c(c(/C=N/N5CCN(C)CC5)c(O)c4c3C2=O)NC(=O)/C(C)=C\C=C\[C@H](C)[C@H](O)[C@@H](C)[C@@H](O)[C@@H](C)[C@H](OC(C)=O)[C@@H]1C` [RIFAMPIN], the MIC [1] is reported as 2 µg/mL (≈ 2.43 µM), the MIC [2] is reported as 16 µg/mL (≈ 19.4 µM) and the Activity [3] is reported as “Active”. For the same compound, the MIC [4] was 1020 µg/mL (≈ 1240 µM), the MIC [5] was 16 µg/mL (≈ 19.4 µM) and the MIC [6] was 16 µg/mL (≈ 19.4 µM). It also gave an MIC [7] of 16 µg/mL (≈ 19.4 µM), an MIC [8] of 2 µg/mL (≈ 2.43 µM) and an MIC [9] of 2 µg/mL (≈ 2.43 µM). For the same compound, the MIC [10] was > 256 µg/mL, the MIC [11] was 8 µg/mL (≈ 9.72 µM) and the mortality at 75 mg/kg [12] was 100%. The MIC [13] was 16 µg/mL (≈ 19.4 µM), the MIC [14] was 16 µg/mL (≈ 19.4 µM) and the Activity [15] was “inactive”. The Activity [16] was “Active”, the MIC [17] was 1020 µg/mL (≈ 1240 µM) and the MIC [18] was 16 µg/mL (≈ 19.4 µM).
`CN(C)c1ccc(O)c2c1C[C@H]1C[C@H]3[C@H](N(C)C)C(O)=C(C(N)=O)C(=O)[C@@]3(O)C(O)=C1C2=O` [MINOCYCLINE] showed an MIC [1] of 1 µg/mL (≈ 2.19 µM), an MIC [2] of 64 µg/mL (≈ 140 µM) and an MIC [4] of 128 µg/mL (≈ 280 µM). For the same compound, the Activity [19] was “Active”, the MIC [5] was 32 µg/mL (≈ 69.9 µM) and the MIC [6] was 32 µg/mL (≈ 69.9 µM). The MIC [7] was 64 µg/mL (≈ 140 µM), the Ratio [20] was 16 and the MIC [8] was 2 µg/mL (≈ 4.37 µM). It also gave an MIC [9] of 2 µg/mL (≈ 4.37 µM), an MIC [10] of 4 µg/mL (≈ 8.74 µM) and an MIC [11] of 4 µg/mL (≈ 8.74 µM). For the same compound, the mortality at 75 mg/kg [12] was 100%, the MIC [13] was 8 µg/mL (≈ 17.5 µM) and the MIC [14] was 128 µg/mL (≈ 280 µM). For the same compound, the Activity [15] was “inactive”, the MIC [17] was 256 µg/mL (≈ 560 µM) and the MIC [18] was 32 µg/mL (≈ 69.9 µM).
